In PMC3010304 (Bioorganic & medicinal chemistry letters, 2010):

Tests used:
[1] = molecular target: T1, rabbit muscle glycogen phosphorylase a (RMGPa) (Oryctolagus cuniculus, UniProt P00489); test: Inhibition of rabbit muscle glycogen phosphorylase a; type: biochemical; conditions: for GP inhibitory potency relative to betulin (3): fold more potent than 3
T1 sequence (P00489 1-843): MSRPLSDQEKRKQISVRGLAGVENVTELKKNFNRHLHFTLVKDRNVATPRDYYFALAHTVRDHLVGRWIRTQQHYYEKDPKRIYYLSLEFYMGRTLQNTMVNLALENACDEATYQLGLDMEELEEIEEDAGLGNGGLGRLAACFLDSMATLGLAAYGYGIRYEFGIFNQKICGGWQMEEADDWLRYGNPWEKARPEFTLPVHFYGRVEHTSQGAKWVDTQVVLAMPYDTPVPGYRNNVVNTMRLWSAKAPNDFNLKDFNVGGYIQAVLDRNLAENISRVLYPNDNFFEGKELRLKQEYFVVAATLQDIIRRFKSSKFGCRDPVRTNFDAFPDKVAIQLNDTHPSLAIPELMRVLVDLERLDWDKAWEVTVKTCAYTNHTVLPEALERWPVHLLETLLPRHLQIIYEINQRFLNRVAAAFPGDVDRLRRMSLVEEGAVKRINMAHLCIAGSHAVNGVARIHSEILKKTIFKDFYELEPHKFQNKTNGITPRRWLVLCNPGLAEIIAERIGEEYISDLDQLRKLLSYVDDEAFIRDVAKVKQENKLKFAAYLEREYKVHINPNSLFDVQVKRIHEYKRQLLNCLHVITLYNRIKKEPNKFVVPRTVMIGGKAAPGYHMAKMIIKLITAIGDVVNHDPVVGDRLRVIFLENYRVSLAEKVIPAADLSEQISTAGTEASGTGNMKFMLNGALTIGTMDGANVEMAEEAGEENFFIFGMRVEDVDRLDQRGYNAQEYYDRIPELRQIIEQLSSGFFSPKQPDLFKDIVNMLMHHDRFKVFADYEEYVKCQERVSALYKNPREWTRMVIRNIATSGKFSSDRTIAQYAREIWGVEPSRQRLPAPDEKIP

[2] = tested on: PC3 (human prostate cancer); test: MTT cytotoxicity assay, PC3; type: cell-based; conditions: 48 h, means of three experiments, NA = no activity
HIV-1NL4-3 = HIV-1NL4-3 replication inhibition assay in MT-4 lymphocytes; type: cell-based; conditions: HIV-1NL4-3 infected MT-4 cells
Method in brief: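 MT-4 cells infected with HIV-1 NL4-3 variants at a multiplicity of infection of 0.01, in a microtiter-plate replication screen.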

[3] = tested on: MCF-7 (human breast cancer); test: MTT cytotoxicity assay, MCF-7; type: cell-based; conditions: 48 h
HIV-1IIIB = HIV-1IIIB infected C8166 cell lines; cited from earlier work
[4] = tested on: A549 (human lung carcinoma); test: MTT cytotoxicity assay, A549; type: cell-based; conditions: 48 h

C=C(C)[C@@H]1CC[C@]2(COC(c3ccccc3)(c3ccccc3)c3ccccc3)CC[C@]3(C)[C@H](CC[C@@H]4[C@@](C)(CC(=O)OC)[C@H](C(C)(C)C(=O)OC)CC[C@]43C)[C@@H]12 [Compound 6]
GP inhibitory potency relative to betulin (3) [1]: 14 fold

C=C(C)[C@@H]1CC[C@]2(COC(c3ccccc3)(c3ccccc3)c3ccccc3)CC[C@]3(C)[C@H](CC[C@@H]4[C@@]5(C)[C@H](C(=O)OC)[C@H](O)C(C)(C)[C@@H]5CC[C@]43C)[C@@H]12 [Compound 8]
IC50 ±SD, cytotoxic activity, PC3 [2]: inactive

C=C(C)[C@@H]1CC[C@]2(COC(c3ccccc3)(c3ccccc3)c3ccccc3)CC[C@]3(C)[C@H](CC[C@@H]4[C@@](C)(CC(=O)O)[C@H](C(C)(C)C(=O)O)CC[C@]43C)[C@@H]12 [Compound 5]
GP inhibitory potency relative to betulin (3) [1]: ~200 fold
GP inhibitory potency relative to compound 6 ([1]; fold more potent than 6): 14 fold

C=C(C)[C@@H]1CC[C@]2(C(=O)O)CC[C@]3(C)[C@H](CC[C@@H]4[C@@]5(C)[C@@H](C(=O)O)[C@H](O)C(C)(C)[C@@H]5CC[C@]43C)[C@@H]12 [Compound 2a, ceanothic acid]
anti-HIV-1 activity (result in words) (HIV-1NL4-3): no anti-HIV-1 activity

C=C(C)[C@@H]1CC[C@]2(COC(c3ccccc3)(c3ccccc3)c3ccccc3)CC[C@]3(C)[C@H](CC[C@@H]4[C@@]5(C)[C@H](C(=O)OC)[C@H](OC(C)=O)C(C)(C)[C@@H]5CC[C@]43C)[C@@H]12 [Compound 9]
IC50 ±SD, cytotoxic activity, PC3 [2]: inactive

C=C(C)[C@@H]1CC[C@]2(C(=O)O)CC[C@]3(C)[C@H](CC[C@@H]4[C@@]5(C)[C@H](C(=O)O)[C@H](O)C(C)(C)[C@@H]5CC[C@]43C)[C@@H]12 [Compound 1, Epiceanothic acid]
decrease of cytotoxic activity against MCF-7 compared with 12 [3]: more than 20 fold
EC50, anti-HIV-1 replication activity (HIV-1IIIB): < 0.064 µg/mL
decrease of cytotoxic activity against A549 compared with 12 [4]: more than 20 fold

C=C(C)[C@@H]1CC[C@]2(CO)CC[C@]3(C)[C@H](CC[C@@H]4[C@@]5(C)CC[C@H](O)C(C)(C)[C@@H]5CC[C@]43C)[C@@H]12 [Compound 3, betulin]
anti-HIV-1 activity (result in words) (HIV-1NL4-3): did not exhibit significant antiviral activity
